Measurements collected from several papers.
Compare with care: the assays were run in different laboratories.
Target: Serine/threonine-protein kinase 4 (STK4, Homo sapiens, UniProt Q13043)
Sequence (Q13043 1-487, as in one of the studies): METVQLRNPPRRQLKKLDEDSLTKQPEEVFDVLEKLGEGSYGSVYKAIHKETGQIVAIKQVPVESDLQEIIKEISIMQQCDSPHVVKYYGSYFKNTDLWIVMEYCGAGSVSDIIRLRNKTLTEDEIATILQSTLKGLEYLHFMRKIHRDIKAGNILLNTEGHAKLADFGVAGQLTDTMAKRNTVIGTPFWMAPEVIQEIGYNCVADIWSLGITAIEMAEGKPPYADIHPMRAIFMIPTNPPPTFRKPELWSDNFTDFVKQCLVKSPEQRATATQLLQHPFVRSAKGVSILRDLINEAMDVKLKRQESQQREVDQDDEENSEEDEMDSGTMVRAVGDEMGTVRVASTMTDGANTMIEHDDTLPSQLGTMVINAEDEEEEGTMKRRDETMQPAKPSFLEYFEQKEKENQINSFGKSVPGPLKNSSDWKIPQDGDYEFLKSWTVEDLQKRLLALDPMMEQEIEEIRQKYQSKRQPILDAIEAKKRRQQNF

O=C(Nc1cccnn1)N1CC(C/C=C/c2cncc(Oc3ccc(C(F)(F)F)cn3)n2)C1
remaining binding (cell-free assay, competition with immobilised ligand; 1 µM): 100%

CN(c1nccc(-c2cnn3ncccc23)n1)C1CC1
remaining signal (cell-free assay; 1 µM): 99%

Cc1nc(C2CCN(C(=O)c3ccc(OC(F)(F)F)cc3N)CC2)c2ncc(N3CCN(C)CC3)cc2n1
remaining binding (cell-free assay, competition with immobilised ligand; 1 µM): 85%

Cn1c2c(c3ccc(Cl)c(Cl)c31)C(C#N)C1(CCCC1)NC2=O (centres unmarked)
ΔTm (thermal stability, DSF; 10 µM): 0.3 °C

C[C@H](c1ccc(F)cc1)N(Cc1cccc(C(=O)O)c1)C(=O)c1cnc2ccccc2c1
remaining binding (cell-free assay, competition with immobilised ligand; 1 µM): 92%

CCC1(CC)NC(=O)c2c(c3ccc(Cl)c(Cl)c3n2C)C1C#N (centres unmarked)
ΔTm (thermal stability, DSF; 10 µM): -0.3 °C

COc1cc2ncnc(Nc3ccc(Oc4ccccc4)cc3C)c2cc1OC
inhibition (enzyme activity, inhibitor; 1 µM): 1%

CC(=O)C1=C(C)N(c2cccc(C(F)(F)F)c2)C(=O)N[C@@H]1c1ccc(C#N)nc1
remaining binding (cell-free assay, competition with immobilised ligand; 1 µM): 97.5%

CC(C)(C)c1nc(-c2cccc(NS(=O)(=O)c3c(F)cccc3F)c2F)c(-c2ccnc(N)n2)s1
remaining activity (enzyme activity, inhibitor, radiometric; 1 µM): 105%

CN(C)C(=O)Cn1cc(-c2nc(C3(c4ccc(-c5cnc(N)nc5)cc4)CC3)no2)cn1
remaining binding (cell-free assay, competition with immobilised ligand; 1 µM): 90%

COc1cc(Cl)c(C(=O)N[C@@H](CN[C@H]2CC[C@@H](N)CC2)Cc2ccc(C#N)cc2)cc1-c1ccc(CN[C@H](C)c2ccc(C)cc2)o1
remaining activity (enzyme activity, inhibitor; 1 µM): 102%

CCCS(=O)(=O)Nc1ccc(F)c(C(=O)c2c[nH]c3ncc(-c4ccc(Cl)cc4)cc23)c1F
inhibition (enzyme activity, inhibitor; 1 µM): < 20%

CNC(=O)Nc1ccc2c(c1)CC[C@@]21OC(=O)N(CC(=O)N(Cc2ccc(F)cc2)[C@@H](C)C(F)(F)F)C1=O
remaining binding (cell-free assay, competition with immobilised ligand; 1 µM): 100%

O=C(Nc1cnn(-c2csc(C(=O)NC3COC3)c2)c1)Nc1ccccc1Cl
remaining activity (enzyme activity, inhibitor; 5 µM): 99.3%

CCN(CC)CCNC(=O)c1c(C)[nH]c(/C=C2\C(=O)Nc3ccc(F)cc32)c1C
remaining signal (cell-free assay; 0.5 µM): 10.7%

c1ccc(CNc2nc(N3CCOc4ccccc43)nc3c2CCCC3)cc1
inhibition (target engagement in cells, inhibitor, chemoproteomics; 20 mM): 1.2%

Cc1sc(C(=O)NC2COC2)cc1-n1cc(NC(=O)Nc2c(F)cccc2Cl)cn1
remaining activity (enzyme activity, inhibitor; 10 µM): 107%

COc1ccc2cc(OCC3(C(=O)O)CN(C(=O)c4ccc(F)cc4)C3)ccc2c1
remaining binding (cell-free assay, competition with immobilised ligand; 1 µM): 100%

CCN1CCN(Cc2ccc(NC(=O)c3ccc(C)c(Oc4ccnc5[nH]ccc45)c3)cc2C(F)(F)F)CC1
inhibition (target engagement in cells, inhibitor, chemoproteomics; Huh-7; 1 µM): -64.5%

Cc1cc(NC(=O)c2cccc3cc(-c4cccc5[nH]nc(N)c45)ccc23)ccc1F
activity vs control (enzyme activity, inhibitor; 0.1 µM): 104%

CC1(C)NC(=O)c2[nH]c3c(Cl)c(Cl)ccc3c2C1C#N (centres unmarked)
ΔTm (thermal stability, DSF; 10 µM): -0.6 °C

CS(=O)(=O)N1CCCC(NC(=O)[C@H](CCC2CCCCC2)NC(=O)c2ccc(CNC(=O)c3cnc4ccccn34)cc2)C1 (some centres unmarked)
remaining binding (cell-free assay, competition with immobilised ligand; 0.1 µM): 100%

Cn1c2c(Cl)c(Cl)ccc2c2cc(N)[nH]c(=O)c21
ΔTm (thermal stability, DSF; 10 µM): 1.5 °C

CCCCNc1ncc2c(-c3ccc(F)cc3)nn(C[C@H]3CC[C@H](N)CC3)c2n1
inhibition (target engagement in cells, inhibitor, chemoproteomics; 20 mM): 48.3%

Cn1c2c(Cl)c(Cl)ccc2c2cn[nH]c(=O)c21
ΔTm (thermal stability, DSF; 10 µM): 0.4 °C

N#CCCc1ccc2c(c1)-c1[nH]c3ccc([N+](=O)[O-])cc3c1CC(=O)N2
remaining signal (cell-free assay; 0.5 µM): 30.9%

CNC(=O)c1cc(Oc2ccc(NC(=O)Nc3ccc(Cl)c(C(F)(F)F)c3)cc2)ccn1
inhibition (enzyme activity, inhibitor; 0.3 µM): -7%

O=C1Nc2ccc(Cl)cc2C1=Cc1cc(Cl)c(O)c(Cl)c1
remaining signal (cell-free assay; 0.5 µM): 32.5%

Cc1ccc(Nc2nccc(N(C)c3ccc4c(C)n(C)nc4c3)n2)cc1S(N)(=O)=O
inhibition (enzyme activity, inhibitor; 10 µM): 3%
